The source made the active and inactive calls. The calls are words filed in the database; no cut-off is given here.
Experiments:
[1] = Inhibition of Plasmodium falciparum C-terminal His6-tagged M1 aminopeptidase (195 to 1085 residues) expressed in Escherichia coli BL21(DE3) preincubated for 20 mins followed by L-leucine-7-amido-4-methylcoumarin addition by Morrison equation analysis
How it was run: (§1)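 Recombinant enzymes (Ni-NTA then size exclusion) were preincubated 20 min with inhibitor in 100 mM Tris-HCl pH 8.0, with 2 mM CoCl2 for Pf-M17 and 1 mM for Pv-M17. Leu-AMC substrate: 20 μM (Pf-M1), 40 μM (Pv-M1), 10 μM (both M17). Read at 37 °C, 355/460 nm, to steady-state velocity. Ki from a Morrison tight-binding fit; biological triplicate from three protein preparations.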

[2] = Inhibition of Plasmodium vivax C-terminal His6-tagged M1 aminopeptidase (195 to 1097 residues) expressed in Escherichia coli BL21(DE3) preincubated for 20 mins followed by L-leucine-7-amido-4-methylcoumarin addition by Morrison equation analysis; how it was run: as §1
[3] = Inhibition of Plasmodium falciparum C-terminal His6-tagged M17 aminopeptidase (85 to 605 residues) expressed in Escherichia coli BL21(DE3) preincubated for 20 mins followed by L-leucine-7-amido-4-methylcoumarin addition by Morrison equation analysis; how it was run: as §1
[4] = Inhibition of Plasmodium vivax C-terminal His6-tagged M17 aminopeptidase (203 to 621 residues) expressed in Escherichia coli BL21(DE3) preincubated for 20 mins followed by L-leucine-7-amido-4-methylcoumarin addition by Morrison equation analysis; how it was run: as §1
Plasmodium falciparum [5] = assay: (§2) Reversible inhibition of Plasmodium falciparum C-terminal His6-tagged M17 aminopeptidase (85 to 605 residues) expressed in Escherichia coli BL21(DE3) assessed as enzyme activity recovery at 150 uM preincubated followed by compound washout for 5 hrs and subsequent L-leucine-7-amido-4-methylcoumarin substrate addition by fluorescence assay
How it was run: (§3)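 Pf-M17 (20 μM) was incubated overnight at 4 °C with 150 μM compound, 150 μM bestatin, 2 mM EDTA, or buffer (50 mM HEPES pH 8, 300 mM NaCl). It was then washed by repeated 10-fold concentration/dilution for up to 7 h, incubated 10 min in 1 mM MnCl2, 100 mM Tris pH 8.0, given 25 μM Leu-AMC (final), and fluorescence followed for 30 min.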

Plasmodium falciparum [6] = assay: as §2, with “for 7” for “for 5”, “assay relative to control” for “assay”; parameters: scale not given: the % may be the effect or the level left; how it was run: as §3
Plasmodium falciparum [7] = assay: Antimalarial activity against Plasmodium falciparum 3D7 after 72 hrs by DAPI staining-based confocal imaging analysis; assay type: functional, organism-based; conditions: 3D7, 72 h
How it was run: (§4)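 Exposed to a 16-point dose series (40 μM to 0.4 nM final, 0.4% DMSO) for 72 h at 37 °C in 90% N2/5% CO2/5% O2. DAPI-stained and imaged confocally. Two biological replicates, each with two technical repeats.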

Plasmodium falciparum [8] = assay: Antimalarial activity against Plasmodium falciparum Dd2 after 72 hrs by DAPI staining-based confocal imaging analysis; assay type: functional, organism-based; conditions: Plasmodium falciparum, Dd2, 72 h; read-out: IC50; how it was run: as §4
[9] = Growth inhibition of HEK293 cells at 10 uM after 72 hrs by resazurin dye based assay relative to control; assay type: cell-based; conditions: human, read-out: GI
How it was run: (§5)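 HEK293 cells kept in DMEM with 10% FBS. Exposed to compounds for 72 h at 37 °C, 5% CO2, using the same dilution scheme as the parasite assay (top 40 μM). Medium then replaced with 44 μM resazurin, and fluorescence (530/595 nm) read after 5–6 h.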

[10] = Growth inhibition of HEK293 cells at 40 uM after 72 hrs by resazurin dye based assay relative to control; assay type: cell-based; conditions: human, read-out: GI; how it was run: as §5
[11] = Selectivity index, ratio of CC50 for HEK293 cells to IC50 for Plasmodium falciparum 3D7; assay type: toxicity; conditions: human, read-out: Ratio CC50/IC50
[12] = Selectivity ratio of Ki for Plasmodium falciparum C-terminal His6-tagged M1 aminopeptidase (195 to 1085 residues) expressed in Escherichia coli BL21(DE3) to Ki for Plasmodium vivax C-terminal His6-tagged M1 aminopeptidase (195 to 1097 residues) expressed in Escherichia coli BL21(DE3)
[13] = Cytotoxicity against HEK293 cells after 72 hrs by resazurin dye based assay; assay type: cell-based; conditions: human; how it was run: as §5
[14] = biological target: 72 kDa type IV collagenase (Homo sapiens, UniProt P08253); assay: Inhibition of MMP2 (unknown origin) preincubated for 1 hr followed by (QF)-24 substrate addition measured at 1 min time interval for 1 hr by fluorescence assay
Sequence of 72 kDa type IV collagenase (P08253 whole entry): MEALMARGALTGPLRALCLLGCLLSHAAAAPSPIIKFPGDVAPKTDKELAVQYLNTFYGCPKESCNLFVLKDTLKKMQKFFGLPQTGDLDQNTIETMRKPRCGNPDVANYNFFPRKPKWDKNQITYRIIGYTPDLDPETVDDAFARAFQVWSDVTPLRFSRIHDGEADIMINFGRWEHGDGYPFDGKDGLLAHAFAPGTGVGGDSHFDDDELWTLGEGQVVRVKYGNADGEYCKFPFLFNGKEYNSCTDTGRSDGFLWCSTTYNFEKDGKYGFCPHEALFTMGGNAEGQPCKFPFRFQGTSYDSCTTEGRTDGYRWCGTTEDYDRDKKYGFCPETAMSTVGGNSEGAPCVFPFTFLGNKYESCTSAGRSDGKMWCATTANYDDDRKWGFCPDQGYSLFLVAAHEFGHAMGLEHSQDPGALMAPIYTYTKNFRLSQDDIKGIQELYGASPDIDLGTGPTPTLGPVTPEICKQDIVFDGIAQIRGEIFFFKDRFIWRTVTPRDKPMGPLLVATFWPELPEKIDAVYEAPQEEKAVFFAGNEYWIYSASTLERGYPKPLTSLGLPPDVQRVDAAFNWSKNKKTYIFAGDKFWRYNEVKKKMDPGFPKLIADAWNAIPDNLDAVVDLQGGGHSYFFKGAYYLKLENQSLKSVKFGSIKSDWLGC

[15] = biological target: Matrix metalloproteinase-9 (Homo sapiens, UniProt P14780); assay: Inhibition of MMP9 (unknown origin) preincubated for 1 hr followed by (QF)-24 substrate addition measured at 1 min time interval for 1 hr by fluorescence assay
Sequence of Matrix metalloproteinase-9 (P14780 whole entry): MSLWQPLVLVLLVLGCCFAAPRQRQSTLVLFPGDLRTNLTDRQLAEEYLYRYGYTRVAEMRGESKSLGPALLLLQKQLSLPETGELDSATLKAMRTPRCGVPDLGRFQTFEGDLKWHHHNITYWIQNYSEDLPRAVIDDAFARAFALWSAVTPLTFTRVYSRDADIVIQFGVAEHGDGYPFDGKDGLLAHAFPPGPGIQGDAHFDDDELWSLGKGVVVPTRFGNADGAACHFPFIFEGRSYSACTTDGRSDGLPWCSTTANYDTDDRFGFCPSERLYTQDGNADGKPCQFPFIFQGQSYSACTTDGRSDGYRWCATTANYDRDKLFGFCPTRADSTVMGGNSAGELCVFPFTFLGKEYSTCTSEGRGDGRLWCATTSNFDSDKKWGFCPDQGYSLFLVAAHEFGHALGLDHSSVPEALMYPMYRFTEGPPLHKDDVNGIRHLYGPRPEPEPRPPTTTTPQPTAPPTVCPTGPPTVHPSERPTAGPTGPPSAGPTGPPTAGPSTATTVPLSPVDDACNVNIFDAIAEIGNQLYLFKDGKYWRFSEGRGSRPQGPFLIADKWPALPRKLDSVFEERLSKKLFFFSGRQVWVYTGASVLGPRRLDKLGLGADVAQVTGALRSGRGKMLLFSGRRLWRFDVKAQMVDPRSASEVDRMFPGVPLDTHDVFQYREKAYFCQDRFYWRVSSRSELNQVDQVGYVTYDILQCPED

[16] = biological target: Neutrophil collagenase (Homo sapiens) (UniProt P22894); assay: Inhibition of MMP8 (unknown origin) preincubated for 1 hr followed by (QF)-24 substrate addition measured at 1 min time interval for 1 hr by fluorescence assay
Sequence of Neutrophil collagenase (Homo sapiens) (P22894 101-467 limits assumed): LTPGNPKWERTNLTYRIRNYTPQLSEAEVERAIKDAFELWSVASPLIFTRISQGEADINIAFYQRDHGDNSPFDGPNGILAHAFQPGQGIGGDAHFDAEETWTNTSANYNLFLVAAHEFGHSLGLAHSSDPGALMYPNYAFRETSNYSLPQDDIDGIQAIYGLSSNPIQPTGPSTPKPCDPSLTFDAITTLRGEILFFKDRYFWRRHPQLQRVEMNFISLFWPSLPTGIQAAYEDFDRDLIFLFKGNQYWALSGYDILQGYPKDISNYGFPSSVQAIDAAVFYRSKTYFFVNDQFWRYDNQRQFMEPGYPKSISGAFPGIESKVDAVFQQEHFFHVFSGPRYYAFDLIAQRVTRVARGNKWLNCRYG
How it was run: (§6)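 MMPs were activated with 1 mM 4-aminophenylmercuric acetate (50 mM HEPES, 150 mM NaCl, 5 mM CaCl2, pH 7.0, 1 h, rt). 1 μM QF24 was added at 37 °C and read at 320/405 nm every minute for 1 h. IC50 from a four-parameter Hill fit; three independent experiments.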

[17] = biological target: T1, Matrilysin (Homo sapiens) (UniProt P09237); assay: Inhibition of MMP7 (unknown origin) preincubated for 1 hr followed by (QF)-24 substrate addition measured at 1 min time interval for 1 hr by fluorescence assay; how it was run: as §6
T1 sequence (whole entry): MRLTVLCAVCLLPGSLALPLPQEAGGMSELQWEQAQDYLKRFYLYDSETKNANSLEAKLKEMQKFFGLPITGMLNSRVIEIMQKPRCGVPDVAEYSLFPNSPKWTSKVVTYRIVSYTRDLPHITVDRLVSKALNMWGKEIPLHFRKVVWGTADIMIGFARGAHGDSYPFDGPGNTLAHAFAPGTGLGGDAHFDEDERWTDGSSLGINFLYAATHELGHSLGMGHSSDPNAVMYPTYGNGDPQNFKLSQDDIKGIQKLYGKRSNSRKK

[18] = system: Insulin-regulated aminopeptidase (Homo sapiens); assay: Inhibition of human IRAP at <200 uM preincubated for 10 mins followed by L-leucine-7-amido-4-methylcoumarin addition by fluorescence assay
Aminopeptidase N = Aminopeptidase N (Homo sapiens, UniProt P15144); assay: Inhibition of human APN expressed in HEK293 cells preincubated for 10 mins followed by L-leucine-7-amido-4-methylcoumarin addition by fluorescence assay
Sequence of Aminopeptidase N (P15144 whole entry): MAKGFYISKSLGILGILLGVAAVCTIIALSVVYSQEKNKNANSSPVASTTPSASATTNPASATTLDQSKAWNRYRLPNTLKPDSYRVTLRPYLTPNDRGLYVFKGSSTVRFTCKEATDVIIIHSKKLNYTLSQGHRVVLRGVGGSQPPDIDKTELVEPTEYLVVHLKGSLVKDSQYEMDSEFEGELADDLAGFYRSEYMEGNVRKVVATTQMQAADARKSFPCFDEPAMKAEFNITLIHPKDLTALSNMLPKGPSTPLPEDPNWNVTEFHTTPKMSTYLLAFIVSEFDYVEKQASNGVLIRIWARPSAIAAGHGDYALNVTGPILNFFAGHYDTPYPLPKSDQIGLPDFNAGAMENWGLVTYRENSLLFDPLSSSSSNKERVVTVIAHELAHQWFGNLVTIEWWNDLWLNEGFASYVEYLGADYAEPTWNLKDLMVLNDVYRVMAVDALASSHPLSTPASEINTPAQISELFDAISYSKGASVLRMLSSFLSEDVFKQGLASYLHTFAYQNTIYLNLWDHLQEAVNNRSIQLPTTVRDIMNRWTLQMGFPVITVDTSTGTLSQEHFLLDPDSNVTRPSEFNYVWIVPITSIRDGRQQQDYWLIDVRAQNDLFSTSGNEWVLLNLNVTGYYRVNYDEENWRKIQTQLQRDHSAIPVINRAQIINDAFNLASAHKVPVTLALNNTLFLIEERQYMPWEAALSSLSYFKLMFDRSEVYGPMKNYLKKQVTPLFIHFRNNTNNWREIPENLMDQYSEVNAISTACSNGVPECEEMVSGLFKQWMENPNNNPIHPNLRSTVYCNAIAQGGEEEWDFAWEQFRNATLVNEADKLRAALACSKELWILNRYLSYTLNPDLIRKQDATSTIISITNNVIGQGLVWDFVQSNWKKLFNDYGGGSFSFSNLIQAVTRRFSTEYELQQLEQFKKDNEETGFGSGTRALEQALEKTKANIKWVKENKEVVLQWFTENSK

Row | Structure (SMILES) | Ki [1] [µM] | Ki [2] [µM] | Ki [3] [µM] | Ki [4] [µM] | inhibition (Plasmodium falciparum [5]) | Activity (Plasmodium falciparum [6]) [%] | IC50 (Plasmodium falciparum [7]) [µM] | IC50 (Plasmodium falciparum [8]) [µM] | inhibition at 72 h, 10 µM [9] [%] | inhibition at 72 h, 40 µM [10] [%] | selectivity ratio [11] | Ratio Ki [12] | CC50 at 72 h [13] [µM] | IC50 [14] [µM] | IC50 [15] [µM] | inhibition [16] | inhibition [17] | inhibition [18] | Ki (Aminopeptidase N) [µM]
1 | O=C(NO)C(NC(=O)C12CC3CC(CC(C3)C1)C2)c1ccc(-c2cc(F)c(F)c(F)c2)cc1 (centres undefined) | 0.137 | 0.122 | 0.0289 | 0.0186 | Active | 20 | 0.357 | 0.313 | 2.1 | 42.9 | ≥ 56 | 1.1 |  |  |  |  |  |  | 
2 | CC(C)(C)CC(=O)NC(C(=O)NO)c1ccc(-c2cc(F)c(F)c(F)c2)cc1 (centres undefined) | 0.269 | 0.00639 | 0.101 | 0.0036 |  |  | 0.0146 | 0.0138 | 4.8 | 98.4 | ≥ 1370 | 42.1 | ≥ 20 | 17 | > 1000 | Active | Active | inactive | 0.3

From ChEMBL document CHEMBL4371057, “Hydroxamic Acid Inhibitors Provide Cross-Species Inhibition of Plasmodium M1 and M17 Aminopeptidases” (J Med Chem, 2019)
